# Compound activity deposited in PubChem BioAssay by Sanford-Burnham Center for Chemical Genomics.
# Shown are actives, neighbours in structure and some others; about 1.5% of the full set was active somewhere.
# CXCR6 inh: CXCR6 receptor inhibitors, primary screen, cell-based, beta-arrestin, luminescence, CHO-K1 PathHunter, 1536-well | C-X-C chemokine receptor type 6 (Homo sapiens), O00574 | inhibition, % at 20 µM | 360,000 tested, 0.36% active; in the data active = inhibition above about 34%, passing the limit was not always enough;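 also: antagonist mode with CXCL16 agonist at 10 nM final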
# EBI2 antag: EBI2 receptor antagonists, beta-arrestin recruitment, primary screen, cell-based, luminescence, 7a,25-OHC stimulation, uHTS | G-protein coupled receptor 183 (Homo sapiens), P32249 | 7a,25-OHC stimulated | inhibition, % at 5 µM | 360,000 tested, 0.81% active | AID 651636, 2012; in the data active = inhibition above about 38%;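 also: enzyme fragment complementation signal reports receptor beta-arrestin coupling in cells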
# APJ antagonist: antagonists of human apelin receptor APJ, primary screen, CHO-K1 cells, beta-arrestin complementation, luminescence | inhibition, % at 20 µM | 330,000 tested, 0.32% active | AID 2521, 2010;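 active = inhibition above about 40% at 20 µM, limit read from the data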;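 also: cells challenged with 10 nM apelin-13 agonist together with compound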
# Target sequence (P35414 whole entry, looked up): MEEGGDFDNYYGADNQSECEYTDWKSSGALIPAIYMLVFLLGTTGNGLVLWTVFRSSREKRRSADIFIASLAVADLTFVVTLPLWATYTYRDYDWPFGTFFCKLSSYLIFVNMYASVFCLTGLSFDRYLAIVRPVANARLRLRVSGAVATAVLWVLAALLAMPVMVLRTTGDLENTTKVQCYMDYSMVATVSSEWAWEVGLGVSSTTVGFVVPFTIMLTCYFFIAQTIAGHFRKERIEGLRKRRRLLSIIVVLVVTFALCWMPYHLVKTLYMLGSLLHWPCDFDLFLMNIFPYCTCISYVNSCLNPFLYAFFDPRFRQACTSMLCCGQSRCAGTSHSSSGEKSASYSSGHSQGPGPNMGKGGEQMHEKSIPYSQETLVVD
# CCR6 antag: CCR6 receptor antagonists, primary screen, cell-based, CHO-K1, luminescence, beta-arrestin, uHTS | CHO-K1 CCR6 PathHunter beta-arrestin, CCL20-stimulated | inhibition, % at 20 µM | 340,000 tested, 0.49% active;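 active = compounds whose inhibition of the agonist-driven luminescence signal at 20 µM reaches about 50%, limit read from the data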;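 also: cells stimulated with CCL20 at 14 nM final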
# APJ agonist: agonists of human apelin receptor APJ, primary screen, CHO-K1 cells, PathHunter beta-arrestin, luminescence; 0% DMSO wells, 100% apelin; 330,000 tested, 0.11% active; activation, % at 20 µM; P35414;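 active = activation more than six SD over the plate average, tested at 20 µM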
#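 Assay system: CHO-K1 APJ beta-arrestin complementation cell line / Compound: single test compound dose, 20 µM final, 1% DMSO / Times: overnight seeding, 90 min compound at 25 °C, 1 h detection / Technique: beta-gal luminescence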
# EBI2 antag conf: EBI2 antagonist hit retest, beta-arrestin, confirmation, cell-based, single concentration, luminescence, 7a,25-OHC stimulation. inhibition, % at 5 µM. shares compounds with EBI2 antag. 7a,25-OHC antagonism. 2,400 tested, 29% active. AID 651997, 2013;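 active = inhibition of at least 50%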
# EBI2 ag: EBI2 agonist activity of antagonist hits, confirmation, counter-screen for EBI2 antagonist project, cell-based, single concentration, agonist mode, luminescence; shares compounds with EBI2 antag; activation, % at 5 µM; EBI2-expressing cells, 60 min; 0% vehicle, 100% 7α,25-dihydroxycholesterol control; 2,400 tested, under 10 active;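 active = activation of at least 50%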
# bGal counter: E. coli beta-galactosidase enzyme inhibition, confirmation, counter-screen for EBI2 antagonist project, biochemical, luminescence, single concentration; purified beta-galactosidase, luminescent Galacton Star, 15 min; inhibition, % at 5 µM; shares compounds with EBI2 antag; 2,400 tested, 1% active;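 active = replicate-average signal at least 3 plate SD below neutral wells, shown as high inhibition, flagging enzyme-inhibiting false positives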;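 also: higher means stronger loss of beta-gal luminescence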
# A number is an active result; - = inactive; . = not tested or not shown.
SMILES,CXCR6 inh,EBI2 antag,APJ antagonist,CCR6 antag,APJ agonist,EBI2 antag conf,EBI2 ag,bGal counter
O=C(NC1CCCC1)C(c1ccccc1)n1c(-c2cccc3ccccc23)nc2ccccc21 (stereo not given),.,-,.,.,.,.,.,.
FC(F)C(F)(F)Oc1cccc(Nc2nccn3c(-c4cccc5cccnc45)cnc23)c1,-,47,.,.,.,-,-,-
COc1cccc(OC)c1C(=O)OCc1c(-c2ccccc2)ncc2ccccc12,-,-,-,-,-,.,.,.
N/C(=N\OC(=O)CCCc1ccccc1)c1cccc([N+](=O)[O-])c1,-,-,-,-,-,.,.,.
CCN(CC)S(=O)(=O)c1ccc2oc(C(=O)NC3CCCc4ccccc43)c(C)c2c1 (stereo not given),-,43,-,-,-,-,-,-
COc1ccc2nc(C)cc(SCC(=O)NNC(=O)COc3ccccc3)c2c1,-,47.5,-,-,-,-,-,-
COc1cccc(/C=N/n2c(N)c(S(=O)(=O)c3cccs3)c3nc4ccccc4nc32)c1,-,-,-,-,-,.,.,.
C(=C\c1ccccc1)/CN1CCN(C(c2cc3ccccc3o2)c2nnnn2C2CCCC2)CC1 (stereo not given),-,52,.,.,.,-,-,-
CN(C)S(=O)(=O)c1ccc(C(=O)Nc2ccc(Cl)cc2)cc1,-,53,-,-,-,50,-,-
O=C1CCN(Cc2ccccc2)C=C1c1ccc2ccccc2c1,-,90,-,-,-,65,-,-
O=c1[nH]c(CN2CCN(S(=O)(=O)/C=C/c3ccccc3)CC2)nc2ccccc12,-,45.9,-,-,-,-,-,-
CCNC(=O)N(C)c1c(CC)nc2ccc(C(=O)N3CCN(S(=O)(=O)CC)CC3)cn12,-,-,.,.,.,.,.,.
c1ccc(Cn2cc(CNc3ccccc3)nn2)cc1,-,49,-,-,-,-,-,-
COc1ccc(OCC(=O)N2CCN(c3nnc(-c4ccccc4)c4ccccc34)CC2)cc1,-,92,-,-,-,80,-,-
CCC(=O)c1ccc(OC(=O)C2CCN(C3=NS(=O)(=O)c4ccccc43)CC2)cc1,-,-,-,-,-,.,.,.
CCC12CC1(C(=O)OC)C(=O)N1CCc3c([nH]c4ccccc34)C12 (stereo not given),-,-,.,.,.,.,.,.
CCOC1CCCc2oc(-c3ccsc3)c(-c3cnc(OC)nc3)c21 (stereo not given),-,-,.,.,.,.,.,.
CCCOc1ccc(C(=O)Nc2ccc3c(c2)OCO3)cc1,-,52,-,-,-,-,-,-
CCCCn1nnnc1C(c1cccs1)N1CCN(C/C=C/c2ccccc2)CC1 (stereo not given),-,44,.,.,.,-,-,-
CCN(CC)S(=O)(=O)c1ccc2c(c1)nc(SCC(=O)N1CCCCCC1)n2-c1ccc(OC)cc1,-,47.1,-,-,-,56.4,-,-
COc1ccc([C@H]2CC(=O)C=C(c3ccc(SC)cc3)C2)cc1OC,-,-,-,-,-,.,.,.
CC(=O)N1CCC(C(=O)N2c3ccccc3N=C(c3ccc(C(F)(F)F)cc3)C2C(=O)NC(C)C)CC1 (stereo not given),.,-,.,.,.,.,.,.
Cc1ccc(C(=O)N2CCN(c3ccc4c(c3)C3CC4CCN3C(=O)OCc3ccccc3)CC2)cc1 (stereo not given),-,-,.,.,.,.,.,.
NS(=O)(=O)c1ccc(N/N=C/c2cn(-c3ccccc3)nc2-c2ccccc2)c([N+](=O)[O-])c1,-,-,-,-,-,.,.,.
S=C(NCc1cccnc1)Nc1ccc(Oc2ccc(Cl)cc2)cc1,-,46,-,-,-,-,-,-
Cc1cc(C2=CC(=O)C[C@H](c3ccc(F)cc3)C2)ccc1F,-,48.7,.,.,.,-,-,-
